Reference: ChEMBL document CHEMBL1649384, “Synthesis and antiproliferative activity of novel symmetrical alkylthio- and alkylseleno-imidocarbamates” (Eur J Med Chem, 2011)

Experiments:
MCF7 = experiment: Cytotoxicity against human MCF7 cells after 72 hrs by MTT assay; format: functional; settings: MCF7, 72 h
Method in brief: (§1)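 Cells seeded per well: Hep-G2 1×10⁴, HT-29 4×10³, K-562 4×10³, MCF-7 1.2×10⁴, MCF-10A 7×10³, PC-3 2×10³. MCF-10A were grown in supplemented MEBM at 37 °C, 5% CO₂. Five concentrations were tested between 0.01 and 100, with 72 h exposure. Formazan was read by A590. GI₅₀ was taken relative to untreated controls, from at least three independent experiments.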

HT-29 = experiment: Cytotoxicity against human HT-29 cells after 72 hrs by MTT assay; format: functional; settings: HT-29, 72 h; for CC50: read-out: LC50 (the source's name); method in brief: as §1
K562 = experiment: Cytotoxicity against human K562 cells after 72 hrs by MTT assay; format: functional; settings: K562, 72 h; for CC50: read-out: LC50 (the source's name); method in brief: as §1
HepG2 = experiment: Cytotoxicity against human HepG2 cells after 72 hrs by MTT assay; format: functional; settings: HepG2, 72 h; for CC50: read-out: LC50 (the source's name); method in brief: as §1
PC-3 = experiment: Cytotoxicity against human PC3 cells after 72 hrs by MTT assay; format: functional; settings: PC-3, 72 h; for CC50: read-out: LC50 (the source's name); method in brief: as §1
[1] = Cytotoxicity against human MCF10A cells after 72 hrs by MTT assay; format: cell-based, MCF-10A; settings: for GI50 at 72 h: MCF10A cells; for LC50 / TGI: mcf-10a, 72 h; method in brief: as §1

| Structure (SMILES) | GI50 (MCF7) [µM] | LC50 (MCF7) [µM] | TGI (MCF7) [µM] | GI50 (HT-29) [µM] | TGI (HT-29) [µM] | CC50 (HT-29) [µM] | GI50 (K562) [µM] | TGI (K562) [µM] | CC50 (K562) [µM] | GI50 (HepG2) [µM] | TGI (HepG2) [µM] | CC50 (HepG2) [µM] | GI50 (PC-3) [µM] | TGI (PC-3) [µM] | CC50 (PC-3) [µM] | GI50 at 72 h [1] [µM] | LC50 [1] [µM] | TGI [1] [µM] |
| --- | --- | --- | --- | --- | --- | --- | --- | --- | --- | --- | --- | --- | --- | --- | --- | --- | --- | --- |
| CS/C(=N\C(=O)c1csc([N+](=O)[O-])c1)NC(=O)c1csc([N+](=O)[O-])c1 | 44.6 | > 100 | 78.1 | 51.8 | > 100 | > 100 | 56.9 | 98.7 | > 100 | 63.4 | > 100 | > 100 | 41.5 | 82.5 | > 100 | 1.55 | 75.14 | 21.35 |
| O=C(/N=C(/NC(=O)c1cccs1)[Se]Cc1ccccc1)c1cccs1 | 72.5 | > 100 | > 100 | 55.1 | > 100 | > 100 | 29.5 | 58.5 | 87.4 | 34.7 | 58.1 | 81.5 | 49.9 | > 100 | > 100 | 72.5 | > 100 | > 100 |
| CS/C(=N\C(=O)c1cnc2ccccc2c1)NC(=O)c1cnc2ccccc2c1 | 23.9 | > 100 | > 100 | > 100 | > 100 | > 100 | 65.8 | > 100 | > 100 | 57.6 | > 100 | > 100 | 76.3 | > 100 | > 100 | 0.5 | 82.19 | 42.17 |
| O=C(/N=C(/NC(=O)c1cc2ccccc2s1)[Se]Cc1ccccc1)c1cc2ccccc2s1 | 37.9 | 87.9 | 62.9 | 6.51 | > 100 | > 100 | 14.9 | 42.8 | 70.6 | 21 | 49 | 77 | 30.5 | 58.4 | 86.3 | 37.9 | 87.9 | 62.92 |
| CS/C(=N\C(=O)c1cc(-c2ccccc2)nc2ccccc12)NC(=O)c1cc(-c2ccccc2)nc2ccccc12 | 43.1 | > 100 | 87.7 | 23.7 | > 100 | > 100 | 34.4 | > 100 | > 100 | 6.24 | 48.1 | > 100 | 7.48 | > 100 | > 100 | 0.04 | 48.81 | 0.54 |
| O=C(/N=C(/NC(=O)c1sccc1Cl)[Se]Cc1ccccc1)c1sccc1Cl | 3.68 | > 100 | 28.3 | 6.51 | > 100 | > 100 | 7.63 | 95.8 | > 100 | 4.42 | 45.5 | > 100 | 52.7 | > 100 | > 100 | 3.68 | > 100 | 28.33 |
| O=C(/N=C(/NC(=O)c1c2ccccc2nc2ccccc12)[Se]Cc1ccccc1)c1c2ccccc2nc2ccccc12 | 53.7 | > 100 | 88.1 | 26.9 | > 100 | > 100 | 9.6 | 44.5 | 80.7 | 30.4 | 64.5 | 98.5 | 42.3 | 77.4 | > 100 | 53.7 | > 100 | 88.14 |
| CS/C(=N\C(=O)c1ccco1)NC(=O)c1ccco1 | 56.1 | > 100 | > 100 | 77.1 | > 100 | > 100 | 64.8 | > 100 | > 100 | > 100 | > 100 | > 100 | 56.2 | > 100 | > 100 | 8.22 | 85.69 | 46.52 |
| O=C(/N=C(/NC(=O)c1csc([N+](=O)[O-])c1)[Se]Cc1ccccc1)c1csc([N+](=O)[O-])c1 | 24.4 | 83.8 | 54.1 | 9.25 | > 100 | > 100 | 23.5 | 55.8 | 88.2 | 34.1 | 62.8 | 91.6 | 35.9 | 69.2 | > 100 | 24.4 | 83.76 | 54.1 |
| COc1cccc2c1C(=O)c1c(O)c3c(c(O)c1C2=O)C[C@@](O)(C(=O)CO)C[C@@H]3O[C@H]1C[C@H](N)[C@H](O)[C@H](C)O1 [DOXORUBICIN] | 0.02 | – | 5.01 | 0.2 | 25.4 | 25.4 | 0.1 | 5.01 | 19.9 | – | – | – | 0.25 | 3.16 | 19.9 | – | – | – |
| COc1cc([C@@H]2c3cc4c(cc3[C@@H](O[C@@H]3O[C@@H]5CO[C@@H](C)O[C@H]5[C@H](O)[C@H]3O)[C@H]3COC(=O)[C@H]23)OCO4)cc(OC)c1O [ETOPOSIDE] | 19.9 | – | > 100 | 31.6 | > 100 | > 100 | 12.6 | > 100 | > 100 | – | – | – | 0.63 | 3.98 | 79.4 | – | – | – |
| CC(=O)O[C@H]1C(=O)[C@@]2(C)[C@H]([C@H](OC(=O)c3ccccc3)[C@]3(O)C[C@H](OC(=O)[C@H](O)[C@@H](NC(=O)c4ccccc4)c4ccccc4)C(C)=C1C3(C)C)[C@]1(OC(C)=O)CO[C@@H]1C[C@@H]2O [PACLITAXEL] | 0.003 | – | > 100 | 0.003 | 79.4 | 79.4 | 0.004 | 15.8 | > 100 | – | – | – | 0.004 | 12.6 | > 100 | – | – | – |
| CN(Cc1cnc2nc(N)nc(N)c2n1)c1ccc(C(=O)N[C@@H](CCC(=O)O)C(=O)O)cc1 [METHOTREXATE] | 0.06 | – | > 100 | 0.04 | > 100 | 0.03 | 0.03 | > 100 | > 100 | – | – | – | 0.1 | > 100 | > 100 | – | – | – |
